Legend:
[1] = biological target: T1, Transient receptor potential cation channel subfamily V member 2 (Rattus norvegicus, UniProt Q9WUD2); experiment: Agonist activity at recombinant rat TRPV2 expressed in HEK293 cells assessed as increase in intracellular calcium level by Fluo4-AM probe based fluorescence assay; type: cell-based
T1 sequence (Q9WUD2 whole entry): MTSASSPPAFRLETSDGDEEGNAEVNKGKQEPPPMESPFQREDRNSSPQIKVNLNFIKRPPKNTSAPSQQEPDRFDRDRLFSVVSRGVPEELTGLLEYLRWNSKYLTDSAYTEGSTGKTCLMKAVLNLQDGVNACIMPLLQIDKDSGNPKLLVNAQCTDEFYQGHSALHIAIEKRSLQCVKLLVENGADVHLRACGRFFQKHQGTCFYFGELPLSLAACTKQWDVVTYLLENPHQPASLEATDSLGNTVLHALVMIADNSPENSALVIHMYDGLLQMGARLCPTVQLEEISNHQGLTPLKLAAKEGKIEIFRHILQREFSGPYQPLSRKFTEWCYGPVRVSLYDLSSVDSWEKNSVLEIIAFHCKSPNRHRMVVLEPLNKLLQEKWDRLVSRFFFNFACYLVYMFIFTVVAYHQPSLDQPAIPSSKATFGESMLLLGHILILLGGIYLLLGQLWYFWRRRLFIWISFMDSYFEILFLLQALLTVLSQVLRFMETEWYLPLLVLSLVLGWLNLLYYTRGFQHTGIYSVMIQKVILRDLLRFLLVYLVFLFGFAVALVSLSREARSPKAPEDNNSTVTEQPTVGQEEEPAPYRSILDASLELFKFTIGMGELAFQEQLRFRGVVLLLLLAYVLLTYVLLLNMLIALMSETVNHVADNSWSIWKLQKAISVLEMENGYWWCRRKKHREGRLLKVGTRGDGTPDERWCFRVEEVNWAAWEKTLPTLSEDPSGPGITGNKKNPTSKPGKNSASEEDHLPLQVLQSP
In short: (§1)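 HEK-293 cells stably expressing the channel, selected with G-418 (600 μg mL−1) and grown in MEM with 10% FBS and 2 mM glutamine at 37 °C, 5% CO2. Cells were loaded 1 h at room temperature in the dark with Fluo-4 AM (4 μM). Cells were washed and suspended in Tyrode's buffer pH 7.4, and fluorescence was read at 25 °C (ex 488/em 516 nm).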

[2] = biological target: Transient receptor potential cation channel subfamily V member 4 (Rattus norvegicus, UniProt Q9ERZ8); experiment: Agonist activity at recombinant rat TRPV4 expressed in HEK293 cells assessed as increase in intracellular calcium level by Fluo4-AM probe based fluorescence assay; type: cell-based; in short: as §1
Cannabinoid receptor 1 = Cannabinoid receptor 1 (Homo sapiens, UniProt P21554); experiment: Displacement of 3H-CP-55940 from recombinant full length human CB1 receptor expressed in HEK293 cell membranes after 90 mins by topcount scintillation counting analysis
[3] = biological target: Transient receptor potential cation channel subfamily A member 1 (Rattus norvegicus, UniProt Q6RI86); experiment: Agonist activity at recombinant rat TRPA1 expressed in HEK293 cells assessed as increase in intracellular calcium level by Fluo4-AM probe based fluorescence assay; type: cell-based; in short: as §1
[4] = biological target: Transient receptor potential cation channel subfamily M member 8 (Rattus norvegicus, UniProt Q8R455); experiment: Antagonist activity at recombinant rat TRPM8 expressed in HEK293 cells assessed as inhibition of icilin-induced intracellular calcium level incubated for 5 mins followed by agonist stimulation by Fluo4-AM probe based fluorescence assay; type: cell-based
In short: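 Rat TRPM8 HEK-293 cells were loaded with Fluo-4 AM and suspended in Tyrode's buffer pH 7.4. Compound was added 5 min before icilin (0.25 μM), and [Ca2+]i was read at 22 °C on a Peltier system. IC50 for half-maximal inhibition of the agonist response was taken from sigmoidal fits.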

Cannabinoid receptor 2 = Cannabinoid receptor 2 (Homo sapiens, UniProt P34972); experiment: Displacement of 3H-CP-55940 from recombinant full length human CB2 receptor expressed in HEK293 cell membranes after 90 mins by topcount scintillation counting analysis
[5] = biological target: T2, Transient receptor potential cation channel, subfamily V, member 3 (Rattus norvegicus, UniProt E9PU00); experiment: Agonist activity at recombinant rat TRPV3 expressed in HEK293 cells assessed as increase in intracellular calcium level by Fluo4-AM probe based fluorescence assay; type: cell-based; in short: as §1
T2 sequence (E9PU00 whole entry): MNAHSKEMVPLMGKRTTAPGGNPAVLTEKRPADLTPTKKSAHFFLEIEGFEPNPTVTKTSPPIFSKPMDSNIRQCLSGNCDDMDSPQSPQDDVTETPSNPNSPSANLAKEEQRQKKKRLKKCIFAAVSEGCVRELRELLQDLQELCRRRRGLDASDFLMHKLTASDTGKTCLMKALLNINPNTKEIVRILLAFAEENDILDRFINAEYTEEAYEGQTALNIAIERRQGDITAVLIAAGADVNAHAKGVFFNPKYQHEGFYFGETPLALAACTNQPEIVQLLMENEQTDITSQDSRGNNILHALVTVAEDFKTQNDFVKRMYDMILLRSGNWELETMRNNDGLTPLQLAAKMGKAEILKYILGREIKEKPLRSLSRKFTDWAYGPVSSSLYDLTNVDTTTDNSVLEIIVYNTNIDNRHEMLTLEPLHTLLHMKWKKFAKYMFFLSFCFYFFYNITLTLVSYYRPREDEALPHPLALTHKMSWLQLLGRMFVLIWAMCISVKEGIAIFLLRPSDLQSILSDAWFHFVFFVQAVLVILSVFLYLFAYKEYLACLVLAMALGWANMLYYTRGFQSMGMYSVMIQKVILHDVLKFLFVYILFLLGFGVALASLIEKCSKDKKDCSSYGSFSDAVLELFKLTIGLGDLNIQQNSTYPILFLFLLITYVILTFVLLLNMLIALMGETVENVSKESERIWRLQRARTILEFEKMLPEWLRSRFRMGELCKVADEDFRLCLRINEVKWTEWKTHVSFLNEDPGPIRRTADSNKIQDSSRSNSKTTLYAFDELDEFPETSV

[6] = biological target: Transient receptor potential cation channel subfamily V member 1 (Homo sapiens, UniProt Q8NER1); experiment: Agonist activity at human TRPV1 expressed in HEK293 cells assessed as increase in intracellular calcium level by Fluo4-AM probe based fluorescence assay; type: cell-based; in short: as §1
Transient receptor potential cation channel subfamily V member 1, sequence (Q8NER1 whole entry): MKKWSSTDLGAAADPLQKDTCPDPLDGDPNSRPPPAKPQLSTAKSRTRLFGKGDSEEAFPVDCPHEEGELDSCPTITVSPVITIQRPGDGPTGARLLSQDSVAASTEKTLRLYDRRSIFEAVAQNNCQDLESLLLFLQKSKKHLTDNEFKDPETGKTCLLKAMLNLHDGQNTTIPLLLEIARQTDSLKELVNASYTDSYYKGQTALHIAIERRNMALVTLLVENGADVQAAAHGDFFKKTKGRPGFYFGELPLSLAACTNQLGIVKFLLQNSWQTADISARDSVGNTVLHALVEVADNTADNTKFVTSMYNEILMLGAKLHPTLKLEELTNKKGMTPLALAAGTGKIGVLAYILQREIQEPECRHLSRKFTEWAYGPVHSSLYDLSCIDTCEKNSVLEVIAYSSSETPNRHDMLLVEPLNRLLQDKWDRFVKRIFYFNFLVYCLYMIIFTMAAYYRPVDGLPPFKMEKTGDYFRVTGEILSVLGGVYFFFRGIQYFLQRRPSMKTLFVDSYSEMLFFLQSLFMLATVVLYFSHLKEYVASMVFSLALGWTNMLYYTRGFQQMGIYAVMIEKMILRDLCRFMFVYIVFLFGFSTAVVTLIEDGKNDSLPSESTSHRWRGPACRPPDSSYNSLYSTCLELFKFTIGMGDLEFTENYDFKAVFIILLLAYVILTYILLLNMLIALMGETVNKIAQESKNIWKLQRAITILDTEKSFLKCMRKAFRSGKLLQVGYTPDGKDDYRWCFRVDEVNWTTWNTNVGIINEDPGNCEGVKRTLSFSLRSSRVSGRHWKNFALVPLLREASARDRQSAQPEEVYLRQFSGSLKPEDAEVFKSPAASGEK

Cannabinoid receptor 2, sequence (P34972 whole entry): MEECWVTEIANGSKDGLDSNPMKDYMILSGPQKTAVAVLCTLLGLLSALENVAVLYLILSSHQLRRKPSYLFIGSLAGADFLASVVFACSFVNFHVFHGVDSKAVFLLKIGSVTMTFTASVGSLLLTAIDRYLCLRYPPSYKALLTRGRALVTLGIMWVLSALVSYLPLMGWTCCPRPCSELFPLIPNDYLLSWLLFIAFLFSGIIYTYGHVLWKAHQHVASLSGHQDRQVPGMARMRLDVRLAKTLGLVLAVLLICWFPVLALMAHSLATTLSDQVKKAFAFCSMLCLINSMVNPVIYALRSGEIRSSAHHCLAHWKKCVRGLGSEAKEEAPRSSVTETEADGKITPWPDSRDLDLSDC
Transient receptor potential cation channel subfamily V member 4, sequence (Q9ERZ8 whole entry): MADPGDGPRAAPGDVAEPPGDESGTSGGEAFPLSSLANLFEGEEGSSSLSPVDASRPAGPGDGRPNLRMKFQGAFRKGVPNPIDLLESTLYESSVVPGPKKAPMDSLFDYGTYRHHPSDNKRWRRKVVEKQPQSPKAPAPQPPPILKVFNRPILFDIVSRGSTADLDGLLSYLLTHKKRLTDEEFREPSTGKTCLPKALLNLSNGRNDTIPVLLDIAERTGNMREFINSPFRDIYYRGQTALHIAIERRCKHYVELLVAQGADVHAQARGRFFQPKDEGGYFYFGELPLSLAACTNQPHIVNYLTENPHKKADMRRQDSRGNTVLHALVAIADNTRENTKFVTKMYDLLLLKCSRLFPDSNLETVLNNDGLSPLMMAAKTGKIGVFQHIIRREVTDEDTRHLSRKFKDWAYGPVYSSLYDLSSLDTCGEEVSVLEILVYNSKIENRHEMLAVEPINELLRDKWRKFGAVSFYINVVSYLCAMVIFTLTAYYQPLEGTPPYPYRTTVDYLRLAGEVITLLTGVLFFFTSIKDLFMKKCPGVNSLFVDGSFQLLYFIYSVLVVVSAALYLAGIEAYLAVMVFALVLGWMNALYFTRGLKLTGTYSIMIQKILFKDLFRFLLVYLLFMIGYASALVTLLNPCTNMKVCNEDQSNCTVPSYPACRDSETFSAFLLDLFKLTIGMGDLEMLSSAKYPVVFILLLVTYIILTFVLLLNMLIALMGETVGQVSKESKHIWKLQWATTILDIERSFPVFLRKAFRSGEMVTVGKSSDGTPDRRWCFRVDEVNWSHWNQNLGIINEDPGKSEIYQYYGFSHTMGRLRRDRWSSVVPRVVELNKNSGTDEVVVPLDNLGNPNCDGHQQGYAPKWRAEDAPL
Transient receptor potential cation channel subfamily A member 1, sequence (Q6RI86 whole entry): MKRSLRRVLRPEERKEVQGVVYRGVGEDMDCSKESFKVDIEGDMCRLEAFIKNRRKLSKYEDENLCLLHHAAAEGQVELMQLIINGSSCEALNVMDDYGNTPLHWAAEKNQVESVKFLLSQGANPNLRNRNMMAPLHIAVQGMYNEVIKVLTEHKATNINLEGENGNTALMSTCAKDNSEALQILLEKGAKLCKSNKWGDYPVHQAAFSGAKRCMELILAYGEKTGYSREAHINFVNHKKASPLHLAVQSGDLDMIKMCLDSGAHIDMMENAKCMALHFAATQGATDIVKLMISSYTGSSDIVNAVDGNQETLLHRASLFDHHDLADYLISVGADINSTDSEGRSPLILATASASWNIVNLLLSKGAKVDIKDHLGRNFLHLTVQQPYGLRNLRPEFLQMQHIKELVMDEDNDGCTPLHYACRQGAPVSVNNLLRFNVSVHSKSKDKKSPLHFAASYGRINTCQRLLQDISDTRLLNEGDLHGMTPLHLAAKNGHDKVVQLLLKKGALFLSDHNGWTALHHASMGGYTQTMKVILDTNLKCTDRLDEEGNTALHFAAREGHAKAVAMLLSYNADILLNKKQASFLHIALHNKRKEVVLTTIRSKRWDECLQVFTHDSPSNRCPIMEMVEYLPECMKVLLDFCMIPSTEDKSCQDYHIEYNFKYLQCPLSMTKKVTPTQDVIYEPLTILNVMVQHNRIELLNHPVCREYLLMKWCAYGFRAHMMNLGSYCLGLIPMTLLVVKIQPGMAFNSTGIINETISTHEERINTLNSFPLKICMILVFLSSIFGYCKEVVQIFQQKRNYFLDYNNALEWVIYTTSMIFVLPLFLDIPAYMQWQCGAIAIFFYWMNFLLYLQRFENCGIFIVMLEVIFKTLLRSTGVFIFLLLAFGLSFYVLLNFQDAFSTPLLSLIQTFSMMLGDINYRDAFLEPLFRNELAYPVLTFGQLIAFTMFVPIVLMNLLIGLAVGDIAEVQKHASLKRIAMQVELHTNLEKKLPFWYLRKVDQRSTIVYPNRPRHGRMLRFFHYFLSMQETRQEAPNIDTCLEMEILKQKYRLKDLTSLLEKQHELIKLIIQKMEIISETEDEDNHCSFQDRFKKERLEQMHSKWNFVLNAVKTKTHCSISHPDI
Cannabinoid receptor 1, sequence (P21554 whole entry): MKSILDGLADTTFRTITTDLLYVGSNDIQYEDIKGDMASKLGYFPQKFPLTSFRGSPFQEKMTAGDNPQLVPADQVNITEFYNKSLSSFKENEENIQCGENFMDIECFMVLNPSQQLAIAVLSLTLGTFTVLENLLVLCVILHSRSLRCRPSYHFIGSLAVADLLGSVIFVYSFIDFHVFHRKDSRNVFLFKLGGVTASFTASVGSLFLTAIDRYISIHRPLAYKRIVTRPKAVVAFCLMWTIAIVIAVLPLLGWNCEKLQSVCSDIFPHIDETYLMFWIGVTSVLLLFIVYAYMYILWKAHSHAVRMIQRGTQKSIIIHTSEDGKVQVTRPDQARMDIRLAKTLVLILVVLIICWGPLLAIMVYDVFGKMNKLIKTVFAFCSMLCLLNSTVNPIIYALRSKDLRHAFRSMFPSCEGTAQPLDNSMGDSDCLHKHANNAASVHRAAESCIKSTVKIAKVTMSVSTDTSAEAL
Transient receptor potential cation channel subfamily M member 8, sequence (Q8R455 whole entry): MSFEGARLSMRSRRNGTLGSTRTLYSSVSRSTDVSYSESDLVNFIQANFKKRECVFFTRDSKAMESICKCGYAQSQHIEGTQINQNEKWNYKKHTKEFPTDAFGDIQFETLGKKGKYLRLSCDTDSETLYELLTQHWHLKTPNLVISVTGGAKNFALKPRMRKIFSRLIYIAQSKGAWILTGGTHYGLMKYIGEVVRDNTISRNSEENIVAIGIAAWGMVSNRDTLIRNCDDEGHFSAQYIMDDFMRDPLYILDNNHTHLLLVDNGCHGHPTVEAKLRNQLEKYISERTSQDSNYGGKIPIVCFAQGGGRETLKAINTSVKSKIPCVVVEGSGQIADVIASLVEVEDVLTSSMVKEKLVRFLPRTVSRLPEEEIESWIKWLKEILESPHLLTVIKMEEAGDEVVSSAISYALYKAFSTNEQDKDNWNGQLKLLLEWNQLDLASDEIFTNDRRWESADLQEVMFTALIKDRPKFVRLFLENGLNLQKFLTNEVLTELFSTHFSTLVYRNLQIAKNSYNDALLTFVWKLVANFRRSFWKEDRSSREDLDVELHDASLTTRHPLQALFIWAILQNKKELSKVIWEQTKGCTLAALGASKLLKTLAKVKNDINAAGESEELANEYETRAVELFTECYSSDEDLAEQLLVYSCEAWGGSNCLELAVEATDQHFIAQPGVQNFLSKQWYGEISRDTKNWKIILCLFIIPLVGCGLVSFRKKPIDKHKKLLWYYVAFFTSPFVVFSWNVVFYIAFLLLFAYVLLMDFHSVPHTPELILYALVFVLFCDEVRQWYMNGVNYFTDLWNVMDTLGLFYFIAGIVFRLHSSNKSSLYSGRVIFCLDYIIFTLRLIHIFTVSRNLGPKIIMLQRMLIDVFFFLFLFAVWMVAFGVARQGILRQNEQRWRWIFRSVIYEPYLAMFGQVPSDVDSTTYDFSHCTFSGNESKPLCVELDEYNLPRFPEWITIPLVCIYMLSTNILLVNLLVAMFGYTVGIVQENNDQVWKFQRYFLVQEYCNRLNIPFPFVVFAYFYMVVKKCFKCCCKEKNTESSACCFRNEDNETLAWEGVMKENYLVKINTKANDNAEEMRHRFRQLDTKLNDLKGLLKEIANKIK

| Compound | EC50 [1] [µM] | EC50 [2] [µM] | EC50 (Cannabinoid receptor 1) [µM] | EC50 [3] [µM] | IC50 [4] [µM] | EC50 (Cannabinoid receptor 2) [µM] | EC50 [5] [µM] | EC50 [6] [µM] |
| --- | --- | --- | --- | --- | --- | --- | --- | --- |
| CCCc1cc(O)c2c(c1)OC(C)(C)c1ccc(C)cc1-2 | 3.1 | 7.3 | 0.565 | 0.2 | 0.5 | 4.78 | 3.5 | 6.6 |
| CCCCCc1cc(O)c2c(c1)OC(C)(C)c1ccc(C)cc1-2 [CANNABINOL] | 19 | 16.1 | 0.075 | 0.18 | 0.21 | 0.073 | 5.3 | 6.2 |

— ChEMBL document CHEMBL4138251, “Iodine-Promoted Aromatization of p-Menthane-Type Phytocannabinoids” (J Nat Prod, 2018)
